Data published in ChEMBL document CHEMBL1142506, “(3S)-N-(L-Aminoacyl)-1,2,3,4-tetrahydroisoquinolines, a class of novel antithrombotic agents: synthesis, bioassay, 3D QSAR, and ADME analysis” (Bioorg Med Chem, 2008).
Square brackets hold non-standard residues; d marks the D form. Peptide text beside a SMILES is read from it. Tic = O=C(O)[C@@H]1Cc2ccccc2CN1

Tests used:
Platelet [1] = assay: Inhibition of adenosine diphosphate-induced platelet aggregation in pig blood; assay type: functional, cell-based; details: Sus scrofa
In short: (§1)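 Pig blood was spun at 1000g for 10 min to give PRP and at 1500g for 10 min to give PPP. PRP was adjusted to 2 × 10^8 platelets/ml with autologous PPP. The sample was preincubated with test agent or NS. Agonist final concentrations, each in NS: ADP 10 µM, AA 350 µM, PAF 0.1 µM, thrombin 0.1 U/ml. Optical aggregometry ran 5 min at 37 °C. Peak height gave maximal aggregation; % inhibition versus NS gave IC50.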

Platelet [2] = assay: Inhibition of arachidonic acid-induced platelet aggregation in pig blood; assay type: functional, cell-based; details: Sus scrofa; in short: as §1
Platelet [3] = assay: Inhibition of platelet-activating factor-induced platelet aggregation in pig blood; assay type: functional, cell-based; details: Sus scrofa; in short: as §1
Platelet [4] = assay: Inhibition of thrombin-induced platelet aggregation in pig blood; assay type: functional, cell-based; details: Sus scrofa; in short: as §1
Rattus norvegicus [5] = assay: Antithrombotic activity in Wistar rat assessed as wet thrombus weight at 5 umol/kg; assay type: functional
In short: (§2)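 Male Wistar rats (250–300 g) got the test agent orally, dissolved in NS and kept on ice; NS served as vehicle. After 45 min, rats were anesthetized with pentobarbital sodium (80.0 mg/kg ip). An extracorporeal carotid artery–jugular vein polyethylene cannula holding a weighed 6 cm thread was placed, and the wet thrombus weight on the thread was recorded.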

Rattus norvegicus [6] = assay: Antithrombotic activity in Wistar rat assessed as wet thrombus weight at 50 nmol/kg; assay type: functional
In short: (§3)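 Dose series (5 µmol/kg, 500 nmol/kg, 50 nmol/kg, 5 nmol/kg) given by intravenous injection to male Wistar rats (250–300 g) in an arteriovenous cannula model containing a weighed 6 cm thread. Anesthesia was pentobarbital sodium (80.0 mg/kg ip) with NS vehicle. Wet thrombus weight is given as mean ± SD, n = 12.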

Rattus norvegicus [7] = assay: Antithrombotic activity in Wistar rat assessed as wet thrombus weight at 5 nmol/kg; assay type: functional; in short: as §3
Rattus norvegicus [8] = assay: Antithrombotic activity in Wistar rat assessed as wet thrombus weight at 500 nmol/kg; assay type: functional; in short: as §3
Rattus norvegicus [9] = assay: Antithrombotic activity in Wistar rat assessed as wet thrombus weight at 110 x 5 umol/kg; assay type: functional; in short: as §2
Rattus norvegicus [10] = assay: Antithrombotic activity in Wistar rat assessed as wet thrombus weight at 22 x 5 umol/kg; assay type: functional; in short: as §2
Rattus norvegicus [11] = assay: Antithrombotic activity in Wistar rat assessed as wet thrombus weight at 15 umol/kg; assay type: functional; in short: as §2

SMILES | IC50 (Platelet [1]) [nM] | IC50 (Platelet [2]) [nM] | IC50 (Platelet [3]) [nM] | IC50 (Platelet [4]) [nM] | Activity (Rattus norvegicus [5]) [mg] | Activity (Rattus norvegicus [6]) [mg] | Activity (Rattus norvegicus [7]) [mg] | Activity (Rattus norvegicus [8]) [mg] | Activity (Rattus norvegicus [9]) [mg] | Activity (Rattus norvegicus [10]) [mg] | Activity (Rattus norvegicus [11]) [mg]
CSCC[C@H](N)C(=O)N1Cc2ccccc2C[C@H]1C(=O)O (H-Met-[Tic]-OH) | 265 | 430 | 409 | 607 | 19.56 |  |  |  |  |  | 
CC(C)[C@H](N)C(=O)N1Cc2ccccc2C[C@H]1C(=O)O (H-Val-[Tic]-OH) | 389 | 666 | 632 | 653 | 20.12 |  |  |  |  |  | 
N[C@@H](Cc1ccc(O)cc1)C(=O)N1Cc2ccccc2C[C@H]1C(=O)O (H-Tyr-[Tic]-OH) | 327 | 526 | 668 | 738 | 20.92 |  |  |  |  |  | 
C[C@@H](O)[C@H](N)C(=O)N1Cc2ccccc2C[C@H]1C(=O)O (H-Thr-[Tic]-OH) | 240 | 535 | 404 | 879 | 20.73 |  |  |  |  |  | 
O=C(O)[C@@H]1Cc2ccccc2CN1C(=O)[C@@H]1CCCN1 (H-Pro-[Tic]-OH) | 373 | 382 | 507 | 590 | 21.09 |  |  |  |  |  | 
N[C@@H](CO)C(=O)N1Cc2ccccc2C[C@H]1C(=O)O (H-Ser-[Tic]-OH) | 103 | 215 | 267 | 498 | 18 | 22.54 | 28.58 | 18.31 |  |  | 
N[C@@H](Cc1c[nH]c2ccccc12)C(=O)N1Cc2ccccc2C[C@H]1C(=O)O (H-Trp-[Tic]-OH) | 194 | 572 | 422 | 720 | 19.47 |  |  |  |  |  | 
N[C@@H](CCC(=O)O)C(=O)N1Cc2ccccc2C[C@H]1C(=O)O (H-Glu-[Tic]-OH) | 494 | 298 | 544 | 589 | 20.87 |  |  |  |  |  | 
NCCCC[C@H](N)C(=O)N1Cc2ccccc2C[C@H]1C(=O)O (H-Lys-[Tic]-OH) | 323 | 344 | 472 | 829 | 21.31 |  |  |  |  |  | 
CC[C@H](C)[C@H](N)C(=O)N1Cc2ccccc2C[C@H]1C(=O)O (H-Ile-[Tic]-OH) | 315 | 465 | 831 | 674 | 21.14 |  |  |  |  |  | 
CC(C)C[C@H](N)C(=O)N1Cc2ccccc2C[C@H]1C(=O)O (H-Leu-[Tic]-OH) | 336 | 238 | 892 | 730 | 19.12 |  |  |  |  |  | 
NC(=O)C[C@H](N)C(=O)N1Cc2ccccc2C[C@H]1C(=O)O (H-Asn-[Tic]-OH) | 534 | 407 | 360 | 495 | 22.66 |  |  |  |  |  | 
NC(=O)CC[C@H](N)C(=O)N1Cc2ccccc2C[C@H]1C(=O)O (H-Gln-[Tic]-OH) | 302 | 351 | 392 | 555 | 21.3 |  |  |  |  |  | 
N[C@@H](Cc1c[nH]cn1)C(=O)N1Cc2ccccc2C[C@H]1C(=O)O (H-His-[Tic]-OH) | 324 | 521 | 670 | 684 | 21.78 |  |  |  |  |  | 
N[C@@H](Cc1ccccc1)C(=O)N1Cc2ccccc2C[C@H]1C(=O)O (H-Phe-[Tic]-OH) | 370 | 573 | 527 | 851 | 22.23 |  |  |  |  |  | 
NCC(=O)N1Cc2ccccc2C[C@H]1C(=O)O (H-Gly-[Tic]-OH) | 365 | 423 | 875 | 761 | 21.17 |  |  |  |  |  | 
C[C@H](N)C(=O)N1Cc2ccccc2C[C@H]1C(=O)O (H-Ala-[Tic]-OH) | 651 | 440 | 945 | 741 | 20.3 |  |  |  |  |  | 
CC(=O)Oc1ccccc1C(=O)O [ASPIRIN] |  |  |  |  |  |  |  |  | 13.22 | 27.6 | 
N=C(N)NCCC[C@H](N)C(=O)N1Cc2ccccc2C[C@H]1C(=O)O (H-Arg-[Tic]-OH) | 210 | 217 | 517 | 565 | 20.06 |  |  |  |  |  | 
O=C(O)[C@@H]1Cc2ccccc2CN1 | 552 | 452 | 960 | 882 | 26.88 |  |  |  |  |  | 21.52
O=C(O)[C@@H]1Cc2c([nH]c3ccccc23)CN1 [CYCLOMETHYLTRYPTOPHAN] | 3320 | 3430 | 3180 | 3290 |  |  |  |  |  |  | 
N[C@@H](CC(=O)O)C(=O)N1Cc2ccccc2C[C@H]1C(=O)O (H-Asp-[Tic]-OH) | 345 | 369 | 383 | 902 | 20.3 |  |  |  |  |  | 
